The subject of assay [1] is Escherichia coli. Nature of the assay: Inhibition of Escherichia coli MurD ligase assessed as residual activity at 250 uM by colorimetry; values are per cent of control.
Assay [2] is described as follows: Inhibition of Escherichia coli MurD ligase assessed as residual activity by colorimetry. The gist of the method:
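Malachite green orthophosphate detection with purified E. coli MurD. Substrates 80 μM UDP-MurNAc-L-Ala, 100 μM D-Glu, 400 μM ATP; 5% DMSO final. Incubated 37 C for 15 min, A650 read. IC50 from seven concentrations run in triplicate.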

A short description of assay [3]: Inhibition of Escherichia coli MurD ligase assessed as conversion of D-[14C]Glu to UDP-MurNac-L-Ala by radioactivity assay. The gist of the method:
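Incubated 37 C for 30 min, stopped with acetic acid. Substrate and product separated by TLC and quantified by radioactivity scanning. IC50 from residual activities at seven concentrations.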

Assay [4] has as its system Staphylococcus aureus. Briefly: Antimicrobial activity against Staphylococcus aureus ATCC 29213 by microdilution method. It counts as functional. Particulars: in the assay text read “macrodilution” for “microdilution”. The gist of the method: (§1)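 Broth macrodilution in cation-adjusted Mueller–Hinton broth. Stock 2 mg/mL in DMSO, serially diluted to final 0.016–128 μg/mL. Inoculum from four colonies of a fresh overnight culture, adjusted to 0.5 McFarland and diluted to approximately 10^5 CFU/mL, then mixed 1:1 with drug. Incubated 35 C for 18–24 h. MIC is the lowest concentration giving complete inhibition of visible growth. QC with S. aureus ATCC 29213 and gentamicin.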

The test system of assay [5] is Enterococcus faecalis. Nature of the assay: Antimicrobial activity against Enterococcus faecalis ATCC 29212 by macrodilution method.
The subject of assay [6] is Escherichia coli. Nature of the assay: Antimicrobial activity against Escherichia coli ATCC 25922 by microdilution method. It counts as functional. Particulars: in the assay text read “macrodilution” for “microdilution”. The gist of the method:
as §1

Assay [7] concerns Pseudomonas aeruginosa. Briefly: Antimicrobial activity against Pseudomonas aeruginosa ATCC 27853 by microdilution method. It counts as functional. Particulars: in the assay text read “macrodilution” for “microdilution”. The gist of the method:
as §1
For orientation: Broth dilution looks for growth in wells or tubes with falling amounts of substance.

For `O=C(O)CC[C@H](NC(=O)c1ccc(CNc2ccc(/C=C3\SC(=O)NC3=O)cc2)cc1)C(=O)O`, the residual activity in assay [1] came to 88%. As to `O=C(O)CC[C@H](NC(=O)c1ccc(CNc2cccc(/C=C3\SC(=S)NC3=O)c2)cc1)C(=O)O`, the half-inhibitory concentration (IC50) in assay [2] is 206 µM.

In the case of `O=C(O)CC[C@@H](NC(=O)c1cccc(CNc2ccc(/C=C3\SC(=O)NC3=O)cc2)c1)C(=O)O`, the IC50 in assay [3] was 35 µM. Regarding `O=C(O)CC[C@@H](NC(=O)c1cccc(CNc2cccc(/C=C3\SC(=S)NC3=O)c2)c1)C(=O)O`, the residual activity in assay [1] was 39%.

For `O=C(O)CC[C@@H](NC(=O)c1cccc(CNc2cccc(/C=C3\SC(=O)NC3=O)c2)c1)C(=O)O`, the residual activity in assay [1] worked out at 87%. For the molecule `O=C(O)CC[C@@H](NC(=O)c1ccc(CNc2cccc(/C=C3\SC(=S)NC3=O)c2)cc1)C(=O)O`, the MIC in assay [4], in assay [5], in assay [6] and in assay [7] was above 128 µg/mL each time. Further, in assay [2], the IC50 was determined as 174 µM.

For `O=C(O)CC[C@@H](NC(=O)c1ccc(CNc2ccc(/C=C3\SC(=O)NC3=O)cc2)cc1)C(=O)O`, in assay [1], the residual activity came out at 70%.

For the molecule `O=C(O)CC[C@@H](NC(=O)c1ccc(CNc2ccc(/C=C3\SC(=S)NC3=O)cc2)cc1)C(=O)O`, the residual activity in assay [1] turned out to be 74%. With `O=C(O)CC[C@@H](NC(=O)c1cccc(CNc2ccc(/C=C3\SC(=S)NC3=O)cc2)c1)C(=O)O`, the IC50 in assay [3] came out at 49 µM; in assay [2], 45 µM. In addition, the MIC in assay [4], in assay [5], in assay [6] and in assay [7] was above 128 µg/mL in each case. Consider `O=C(O)CC[C@H](NC(=O)c1ccc(CNc2ccc(/C=C3\SC(=S)NC3=O)cc2)cc1)C(=O)O`, for which the residual activity in assay [1] amounted to 68%. Regarding `O=C(O)CC[C@H](NC(=O)c1ccc(CNc2cccc(/C=C3\SC(=O)NC3=O)c2)cc1)C(=O)O`, the residual activity in assay [1] is 87%.

As to `O=C(O)CC[C@@H](NC(=O)c1ccc(CNc2cccc(/C=C3\SC(=O)NC3=O)c2)cc1)C(=O)O`, the residual activity in assay [1] turned out to be 85%.

The residual activity is the activity still measured, relative to the control. The IC50 is the concentration needed to halve the response being measured. For orientation: MIC means the least concentration at which growth counts as inhibited. Low readings indicate greater potency, high ones weaker potency.

Source of the values: ChEMBL document CHEMBL1240528, “Discovery of novel 5-benzylidenerhodanine and 5-benzylidenethiazolidine-2,4-dione inhibitors of MurD ligase” (J Med Chem, 2010).
